Shown are actives, neighbours in structure and some others; about 3.8% of the full set was active somewhere.
Measles CPE = protection of cells from measles virus | 1.5% of 140,000 active | AID 841 | protection (pct of control), % at 4 µM | Measles virus-infected cells, CPE protection, absorbance; in the data active = protection mostly above about 24%, no sharp cut-off; inactive = mostly below about 26%
Yeast lifespan up = extends the lifespan of yeast; 0.68% of 130,000 active; AID 775; inhibition of the nicotinamide effect, % at 10 µM; S. cerevisiae growth with nicotinamide, OD615; deaD strain in restrictive glucose medium;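 active = inhibition above a set limit, placed 3 SD over the median of all compounds, cut at about 26% in these data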
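Assay system: engineered S. cerevisiae DeaD replicative-lifespan strain, galactose-grown log-phase cells; medium: restrictive CSMM-D dextrose medium; also added: nicotinamide, 1.5 mM, co-present with compound; schedule: 48 h compound exposure at 30 °C, humidified; detection: absorbance at 615 nm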
Yeast growth inh = chemicals that inhibit yeast BB579 growth in restrictive medium (lifespan-shortening candidates). S. cerevisiae BB579 growth, OD615, 48 h. inhibition, % at 10 µM. 0.51% of 140,000 active. AID 804;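 active = inhibition above a set limit, 3 SD over the mean compound inhibition, cut at about 44% in these data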
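test system = yeast BB579 (DeaD) | buffer or medium = restrictive CSMM-D medium | doses = single compound dose of 10 µM, 0.25% DMSO final | times = 4 h preincubation and 48 h exposure at 30 °C | technique = culture absorbance at 615 nm | benchmarks = amphotericin B 10 µg/mL, positive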
sdo1 growth = compounds rescuing growth of sdo1-depleted yeast, bone marrow failure model | 0.21% of 140,000 active | S. cerevisiae sdo1-depleted JHY4D growth rescue, OD600 30 h; active compounds read high; pdr5 snq2 efflux-pump mutant strain | AID 817 | z-score at 10 µM;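 active = z-score above 3 at both the 24 hr and the 30 hr optical density reads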
RAM inhibit = blocks the yeast RAM network. 1.8% of 190,000 active. AID 868. S. cerevisiae dse1pr::URA3 reporter, 5-FOA growth OD615, 2 d; analog-sensitive cbk1-as2 kinase mutant strain. inhibition, % at 50 µM;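 active = inhibition above a set limit, 3 SD over mean compound inhibition, cut at about 8.4% in these data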;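 note: inhibition rescues growth on 5-FOA so higher OD means more RAM inhibition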
Hits are given with their value; n = inactive; x = no result given.

SMILES	Measles CPE	Yeast lifespan up	Yeast growth inh	sdo1 growth	RAM inhibit
CC(C)NC(=S)N(CCc1ccncc1)C(C)C	x	x	x	x	n
S=c1nn[nH]n1C12CC3CC(CC(C3)C1)C2	34	n	n	n	n
C=CCNC(=O)CC(=O)N/N=C/c1cccc(C)c1	n	n	n	n	n
N#Cc1ccc(NC(=O)CCc2ccc(S(=O)(=O)N3CCOCC3)cc2)cc1	n	n	n	n	n
CC(=O)Nc1ccc(C(=O)OCc2ccccc2Br)cc1	x	x	x	x	8.8
CCc1cccc(CC)c1NC(=O)C1SC(=Nc2ccccc2C)C(c2nc3ccccc3s2)=C1N (stereo not given)	n	n	n	n	8.8
COCc1nnc(NC(=O)CSc2ccc(C)cc2)s1	23	n	n	n	n
Cc1cccc(NC(=S)c2nc3ccccc3s2)c1	n	n	n	n	n
CCOCCCNC(=O)CSc1nc2nc(C)c(Cc3ccccc3)c(C)n2n1	x	x	x	x	n
O=C(Nc1ccc(S(=O)(=O)N2CCCCC2c2cccnc2)cc1)c1c(F)cccc1F (stereo not given)	x	x	x	x	n
Cc1ccccc1NC(=O)c1ccc(N/N=C/c2ccccc2O)c([N+](=O)[O-])c1	n	n	n	n	8.7
COc1ccc(CCNC(=O)c2cc(-c3cc(C)ccc3O)n[nH]2)cc1OC	n	n	n	n	n
CCOC(=O)C1=C(C)NC2=C(C(=O)CC(c3ccc(OC)c(OC)c3)C2)C1c1ccc(C)o1 (stereo not given)	n	n	n	n	n
COCc1cc(=O)[nH]c(Sc2c(-c3ccccc3)c3ccc(Cl)cc3[nH]c2=O)n1	n	n	n	n	n
O=C(O)c1cnc(-c2ccccc2)nc1Sc1ccc(Cl)cc1	n	n	n	n	8.6
COC(=O)c1sc(S(=O)(=O)Nc2ccc(Br)cc2)c(C(=O)OC)c1C	n	41.9	n	n	8.7
O=C(CC12CC3CC(CC(C3)C1)C2)NC(=S)NCc1ccccc1	n	n	n	n	9.4
O=[N+]([O-])c1ccccc1NCCNS(=O)(=O)c1ccc(Cl)cc1	n	n	n	n	n
CS(=O)(=O)Cc1cc(N2CCCC2)nc(-c2ccccc2)n1	x	x	x	x	n
O=C(CN(C(=O)C1CSC(=O)C1)c1ccccc1F)NCc1ccc2c(c1)OCO2 (stereo not given)	63	n	n	n	n
Cc1c(C(=O)O)cccc1-c1ccc(/C=N/Nc2ccc(Br)cc2)o1	n	n	44	n	n
COc1ccccc1NC(CC(=O)c1ccccc1)C(=O)OCC(=O)c1ccc(F)cc1 (stereo not given)	n	n	n	n	11
COc1ccc(N(CC(=O)NCCC2=CCCCC2)S(=O)(=O)c2ccccc2)c(OC)c1	x	x	x	x	n
CC(=O)NC(c1cccc([N+](=O)[O-])c1)c1c(OC(C)=O)ccc2ccccc12 (stereo not given)	n	x	n	n	n
CCCCN(CCCC)c1ccc(C(=O)c2ccccc2C(=O)O)c(O)c1	n	34	n	n	n
SMILES	Measles CPE	Yeast lifespan up	Yeast growth inh	sdo1 growth	RAM inhibit
N#Cc1c(NC(=O)CCN2C(=O)c3ccccc3C2=O)oc(-c2ccccc2)c1-c1ccccc1	n	n	n	n	9.5
COCCNC(=O)C(c1c[nH]c2ccccc12)N(C(=O)c1snc(C(N)=O)c1N)c1cccc(OC)c1 (stereo not given)	x	x	x	x	n
CCOC(=O)N1CCN(CC(O)COc2cc(C)ccc2C(C)C)CC1 (stereo not given)	30	n	n	n	n
Cc1[nH]n(-c2ccc([N+](=O)[O-])cc2)c(=O)c1C=NCCN1CCN(C(=O)c2ccccc2)CC1	n	n	n	n	n
Cc1cc(NC(=O)CSc2ccc3c(c2)OCCO3)no1	n	n	n	n	n
Cc1cc(C)cc(OCC(=O)OCC(=O)c2c(N)n(C)c(=O)n(C)c2=O)c1	n	n	n	n	n
OC1(c2ccccc2F)CCN(Cc2nnc(-c3ccccc3)o2)CC1	81	n	n	n	n
CCOC(=O)c1nn(-c2cccc(OC)c2)c2nc(CC)c(C#N)c(=O)n12	n	n	n	n	8.4
CCOC(=O)c1cc(-c2ccc3c(c2)OCCO3)nc2c1c(C)nn2CCC#N	n	n	n	n	9.0
COC(=O)c1c(NC(=S)NN2CCN(C)CC2)sc2c1CCC(C)C2 (stereo not given)	x	x	x	x	n
CC(=O)C1=C(O)C(=O)N(Cc2cccnc2)C1c1ccccc1Cl (stereo not given)	n	n	n	n	n
O=C(N/N=C/c1ccc2c(c1)OCO2)c1ccccn1	92	n	n	n	n
CC(=O)c1cccc(N(C(=O)Cn2nnc3ccccc32)C(C(=O)NCC2CCCO2)c2ccc(N3CCOCC3)cc2)c1 (stereo not given)	x	x	x	x	11
Oc1ccc2ccccc2c1/C=N/c1nccs1	n	75	n	n	n
CCc1ccc(NC(=O)CO/N=C(\C)c2cc3ccccc3o2)cc1	n	n	n	n	8.4
Cc1ccc(/C=N/N(Cc2ccccc2)c2ccccc2)o1	x	x	x	x	n
Cc1ccc(NC(=O)C(OC(=O)c2ccccc2Cl)c2ccccc2)cc1Cl (stereo not given)	n	n	n	n	8.9
Cn1c(N)c(C(=O)COC(=O)c2ccc(S(=O)(=O)N3CCCCC3)cc2)c(=O)n(C)c1=O	x	x	x	x	n
CC(C)c1ccc(NC(=O)COc2ccccn2)cc1	x	x	x	x	n
COc1ccc(-c2noc(N(C)CC(=O)Nc3cccc(C(F)(F)F)c3)n2)cc1	n	n	n	n	10
CCOc1cc(/C=N/NC(N)=O)cc(Br)c1OCC(=O)Nc1cccc2ccccc12	45	n	n	n	n
O=C(c1ccccc1)c1cc([N+](=O)[O-])ccc1N1CCOCC1	n	n	n	n	n
C=CCSC1=N/C(=C\c2sccc2C)C(=O)S1	n	n	n	n	9.4
CCOC(=O)N1CCN(CC(O)COc2ccccc2C(C)CC)CC1 (stereo not given)	n	n	n	n	n
Cc1ccc(C)c(-c2nnc(OCC(=O)Nc3cc(C)on3)c3ccccc23)c1	n	n	n	n	n
SMILES	Measles CPE	Yeast lifespan up	Yeast growth inh	sdo1 growth	RAM inhibit
COc1cccc(-c2nc(CS(=O)(=O)CC(=O)NCCCOC(C)C)c(C)o2)c1	41	n	n	n	n
Cc1ccc(CNC(=O)CSc2ncccn2)cc1	n	n	n	n	n
N#C/C(=C\c1cccnc1)C(=O)NC1CCCCC1	n	32	n	n	n
Cc1cc(-n2[nH]c(C)c(C)c2=O)nc(-c2ccccc2O)n1	n	x	n	n	n
O=Cc1ccc(-c2ccccc2C(=O)O)o1	x	x	x	x	n
CNc1ccc(Br)cc(C(=O)/C=C/c2ccc3c(c2)OCO3)c1=O	54	n	n	n	n
CCCCc1ccc(NC(=O)COc2ccc(C(=O)Nc3ccccc3OCC)cc2)cc1	n	n	n	n	8.7
COc1ccc2c(c1)-c1nc(/N=C/c3c(O)ccc4ccccc34)sc1CC2	n	30	n	n	n
COc1cc(/C=C2/SC(=S)N(c3ccccc3)C2=O)ccc1Oc1nc(N2CCOCC2)nc(N2CCOCC2)n1	n	n	n	n	9.3
CCOc1cc(NC(=S)NCCCN2CCOCC2)c(OCC)cc1NC(=O)C1CC1	n	n	n	n	n

Bioassay records deposited in PubChem BioAssay by several laboratories.
